# Screening data as filed in PubChem.
# Hits are enriched below; roughly 2.3% of the tested compounds scored in any of these assays.
# TRPC4 inh: inhibitors of mouse TRPC4 channel, primary screen, Fluo4 calcium, HEK293 TRPC4beta/mu-opioid cells | B-score at 10 µM | AID 2247, 2010 | 0.39% of 300,000 active | DAMGO-evoked Fluo4 calcium flux; stronger effect = lower value | Short transient receptor potential channel 4 (Mus musculus), Q9QUQ5;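 active = B-score over 3 SD under the library average, no early fluorescence shift, positive overall ratio signal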
# Target sequence (Q9QUQ5 whole entry, looked up): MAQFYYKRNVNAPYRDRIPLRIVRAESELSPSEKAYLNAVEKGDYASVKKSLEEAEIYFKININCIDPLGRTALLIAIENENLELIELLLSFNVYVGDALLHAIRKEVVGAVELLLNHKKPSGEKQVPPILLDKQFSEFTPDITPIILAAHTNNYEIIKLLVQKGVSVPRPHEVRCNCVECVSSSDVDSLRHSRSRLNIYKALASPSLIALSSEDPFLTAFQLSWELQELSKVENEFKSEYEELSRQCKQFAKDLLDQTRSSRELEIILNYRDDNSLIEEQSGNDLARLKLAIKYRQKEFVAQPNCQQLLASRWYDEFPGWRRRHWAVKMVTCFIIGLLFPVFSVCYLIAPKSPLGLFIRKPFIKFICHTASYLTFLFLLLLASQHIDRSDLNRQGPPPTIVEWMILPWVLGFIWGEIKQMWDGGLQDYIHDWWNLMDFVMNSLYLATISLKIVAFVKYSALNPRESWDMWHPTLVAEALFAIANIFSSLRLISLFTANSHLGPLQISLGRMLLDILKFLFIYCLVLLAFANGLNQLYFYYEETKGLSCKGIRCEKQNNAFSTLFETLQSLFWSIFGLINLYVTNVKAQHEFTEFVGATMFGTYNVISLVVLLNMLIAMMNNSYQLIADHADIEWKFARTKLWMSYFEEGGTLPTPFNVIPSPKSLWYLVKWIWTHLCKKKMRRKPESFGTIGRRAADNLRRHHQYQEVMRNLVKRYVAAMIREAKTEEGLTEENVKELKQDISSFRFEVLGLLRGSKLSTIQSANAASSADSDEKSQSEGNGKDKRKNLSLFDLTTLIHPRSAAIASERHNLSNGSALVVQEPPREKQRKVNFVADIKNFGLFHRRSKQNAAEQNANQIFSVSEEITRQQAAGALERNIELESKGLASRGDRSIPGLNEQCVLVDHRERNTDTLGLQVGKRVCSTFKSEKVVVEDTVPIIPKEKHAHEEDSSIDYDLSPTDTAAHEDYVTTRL
#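 Assay system: Stable TRPC4beta/mu-opioid receptor HEK293 cells | Reagent: DAMGO in two steps, submaximal then maximal | Compound dosing: Single concentration per test compound | Signal: Fluo4 Ca2+ flux fluorescence | Evaluation: Per-well B score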
# TRPC6 act: mouse TRPC6 channel activators, primary screen, cell-based, HEK293, membrane potential dye; HEK293-TRPC6 membrane potential dye fluorescence; stronger effect = higher value; B-score at 10 µM; 0.13% of 310,000 active;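 active = B-score of the integrated fluorescence ratio above library mean plus 3 SD, and starting fluorescence ratio within library mean plus 5 SD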;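 also: higher score means more depolarization so channel activation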
# TRPC4 act: activators of mouse TRPC4 channel, primary screen, Fluo4 calcium, HEK293 TRPC4beta/mu-opioid cells; Fluo4 calcium fluorescence; stronger effect = higher value; B-score at 10 µM; 0.49% of 310,000 active; AID 2237, 2010;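 active = B-score above 5 SD of library B-scores, and initial fluorescence ratio not above library mean plus 5 SD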;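 also: positive B-score marks a calcium rise read as TRPC4 activation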
#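 Material: HEK293 stable line with TRPC4beta plus mu-opioid receptor; technique: Fluo4 calcium-sensitive dye fluorescence, kinetic, 1 Hz baseline; timing: Fluo4 dye loading 45 min at room temperature, 110 s recording; controls: assay buffer as low control, maximal DAMGO as high control; read-out: integrated baseline-normalised fluorescence ratio, converted to per-well B score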
# TRPC4 potent: positive allosteric modulators of TRPC4, primary screen, cell-based, mouse TRPC4beta, HEK293 mu-opioid, Fluo-4 calcium; 0.42% of 310,000 active; DAMGO EC20, Fluo-4 Ca2+ flux; stronger effect = higher value; B-score at 10 µM;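 active = B-score of calcium response area above 5 SD of library B-scores, with initial fluorescence ratio within 5 SD of library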;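 also: B-score of integrated fluorescence ratio over time as area under calcium response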
# TRPC6 inh: mouse TRPC6 channel inhibitors, primary screen, cell-based, HEK293, membrane potential dye. Short transient receptor potential channel 6 (Mus musculus), Q61143. ACh-evoked depolarization; stronger effect = lower value. B-score at 10 µM. 1.1% of 310,000 active. AID 2553, 2010;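 active = B-score under library mean minus 3 SD, initial fluorescence not abnormally high, positive integrated signal ratio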;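 also: B-score derived from integrated fluorescence ratio over the kinetic read; more negative B-score means stronger inhibition of depolarization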
# HEK293 MPD ctr: parental HEK293 membrane potential modulation, confirmation, counter-screen for TRPC6 modulator project, cell-based | shares compounds with TRPC6 inh | membrane potential dye fluorescence | membrane potential signal change, % at 10 µM | 51% of 2,400 active | AID 488924, 2010;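 active = membrane potential signal moves up or down beyond 5 SD from buffer-only wells, on both duplicate plates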
# HEK293 MPD ctr 2: second check of TRPC6 modulator effects in parental HEK293 cells; shares compounds with TRPC6 inh; membrane potential dye fluorescence; after compound, maximal acetylcholine stimulation; inhibition, % at 10 µM; 14% of 2,400 active; AID 488926;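 active = membrane potential signal drops by more than 5 SD from the mean control signal, in both duplicate plates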;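 also: plate controls were acetylcholine ECmax control wells for no effect and buffer only wells for full effect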
# TRPC4 ctr mod: TRPC4 modulation by TRPC6 hit compounds, confirmation, selectivity assay for TRPC6 modulator project, cell-based, HEK293 TRPC4/mu-opioid, membrane potential dye, mouse. shares compounds with TRPC6 inh. membrane potential fluorescence. percent change from control (negative = decrease, positive = increase), % at 10 µM. 69% of 2,400 active;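 active = membrane potential signal moved up or down beyond 5 SD of buffer control wells, in both duplicate plates, actives on both sides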;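 also: plate controls were assay buffer wells for no effect and DAMGO maximal-effect wells for full effect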
# TRPC4 ctr inh 2: mouse TRPC4 off-target activity of TRPC6 modulators, second screen | shares compounds with TRPC6 inh | HEK293 TRPC4/mu-opioid, membrane potential dye fluorescence; stimulated with maximal-effect DAMGO | inhibition, % at 10 µM | 55% of 2,400 active | AID 488928;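 active = drop in membrane potential signal beyond 5 SD of the control wells in both duplicate plates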;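 also: TRPC4 counter screen for TRPC6 hits run under conditions tuned for TRPC6 not TRPC4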
# TRPC6 block conf: mouse TRPC6 channel inhibitors, confirmation, HEK293 cells, membrane potential dye, duplicate; shares compounds with TRPC6 inh; ACh-evoked depolarization; inhibition, % at 10 µM; 43% of 3,300 active; AID 488960, 2010;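 active = fluorescence ratio falls more than 5 SD below the full-stimulation control mean, in both duplicate runs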;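 also: integrated fluorescence ratio of peak minus minimum over baseline after agonist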
# TRPC6 act confirm: mouse TRPC6 channel activators, confirmation, HEK293 cells, membrane potential dye, duplicate | 11% of 2,800 active | shares compounds with TRPC6 inh | HEK293-TRPC6 membrane potential dye fluorescence, FDSS | activation, % at 10 µM;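 active = ratio signal rise beyond 5 SD above unstimulated control wells' mean, seen in both duplicate runs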;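 also: plate controls were buffer EC0 wells for no effect and acetylcholine ECmax response for full effect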
# Starred values were filed as active, the others as inactive; i = inactive; nt = not tested or not shown.
SMILES,TRPC4 inh,TRPC6 act,TRPC4 act,TRPC4 potent,TRPC6 inh,HEK293 MPD ctr,HEK293 MPD ctr 2,TRPC4 ctr mod,TRPC4 ctr inh 2,TRPC6 block conf,TRPC6 act confirm
CCN1CCN(c2ccc(S(=O)(=O)N3CCCCC3)cc2NC(=O)c2ccc([N+](=O)[O-])o2)CC1,i,i,i,i,-7.5*,-130%*,i,-30%*,54%*,i,i
C/C(=N\NC(=O)c1c[nH]c2ccccc12)c1ccccn1,i,i,i,i,i,nt,nt,nt,nt,nt,nt
O=C(CSc1ccc2c(c1)OCCO2)NCCc1ccc(Cl)cc1Cl,i,i,i,i,-5.4*,350%*,i,16%*,i,i,i
COc1ccc(-c2cc(=O)oc3c(C)c(OCC(=O)NCCCn4ccnc4)ccc23)cc1,i,i,i,i,i,nt,nt,nt,nt,nt,nt
COCCN(C(=O)c1ccc(OCC(C)C)cc1)c1c(N)n(Cc2ccccc2)c(=O)[nH]c1=O,i,i,i,i,i,nt,nt,nt,nt,nt,nt
CN(C)CCCN(C(=O)c1cc(Cl)sc1Cl)c1nc2cc3c(cc2s1)OCO3,i,i,i,i,-5.1*,i,55%*,i,91%*,61%*,i
Cn1c(CNc2ccc(Cl)cc2)nnc1SCCN1CCCCC1,i,i,i,i,-5.1*,i,i,18%*,38%*,i,i
CN(C)CCCn1c(NC(=O)C2CCCCC2)nc2ccccc21,i,i,i,i,i,nt,nt,nt,nt,nt,nt
CC(C)C(NC(=O)CN1C(=O)c2ccccc2C1=O)c1ccccc1 (stereo unspecified),i,i,i,i,i,nt,nt,nt,nt,nt,nt
Cc1sc(NC(=O)c2sc3nc4c(C)cccc4cc3c2N)c(C#N)c1C,i,13*,i,i,i,i,i,13%*,i,i,i
